Data as given in ChEMBL document CHEMBL1811814, “Synthesis and evaluation of indole, pyrazole, chromone and pyrimidine based conjugates for tumor growth inhibitory activities--development of highly efficacious cytotoxic agents” (Eur J Med Chem, 2010).

How the values were obtained:
Format in all cases: functional
Parameters in all cases: scale not given: the % may be the effect or the level left
PC-3 = test: Growth inhibition of human PC3 cells assessed tumor cell growth at 10^-5 M
Outline: (§1)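 NCI 60-human-tumor-cell-line panel screen. Each compound was tested at a single concentration of 10^-5 M, and percent growth of tumor cells was recorded for each cell line. Growth inhibition was expressed from these percent-growth values.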

EKVX = test: Growth inhibition of human EKVX cells assessed tumor cell growth at 10^-5 M; outline: as §1
SK-MEL-28 = test: Growth inhibition of human SK-MEL-28 cells assessed tumor cell growth at 10^-5 M; outline: as §1
IGROV-1 = test: Growth inhibition of human IGROV1 cells assessed tumor cell growth at 10^-5 M; outline: as §1
CCRF-CEM = test: Growth inhibition of human CCRF-CEM cells assessed tumor cell growth at 10^-5 M; outline: as §1
MCF7 = test: Growth inhibition of human MCF7 cells assessed tumor cell growth at 10^-5 M; outline: as §1
MOLT-4 = test: Growth inhibition of human MOLT4 cells assessed tumor cell growth at 10^-5 M; outline: as §1
HOP-62 = test: Growth inhibition of human HOP62 cells assessed tumor cell growth at 10^-5 M; outline: as §1
TK-10 = test: Growth inhibition of human TK10 cells assessed tumor cell growth at 10^-5 M
Outline: (§2)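 Single-dose screen at 10^-5 M across the 60 human tumor cell line panel, run to NCI standards. The value is the percent growth of each cell line in the presence of compound. Compounds active at this dose moved on to five-concentration testing (10^-4 to 10^-8 M).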

MDA-MB-231 = test: Growth inhibition of human MDA-MB-231 cells assessed tumor cell growth at 10^-5 M; outline: as §1
A498 = test: Growth inhibition of human A498 cells assessed tumor cell growth at 10^-5 M; outline: as §1
A549 = test: Growth inhibition of human A549 cells assessed tumor cell growth at 10^-5 M; outline: as §1
SN12C = test: Growth inhibition of human SN12C cells assessed tumor cell growth at 10^-5 M; outline: as §1
M14 = test: Growth inhibition of human M14 cells assessed tumor cell growth at 10^-5 M; outline: as §1
UACC-62 = test: Growth inhibition of human UACC62 cells assessed tumor cell growth at 10^-5 M; outline: as §2
OVCAR-4 = test: Growth inhibition of human OVCAR4 cells assessed tumor cell growth at 10^-5 M; outline: as §1
NCI-H23 = test: Growth inhibition of human NCI-H23 cells assessed tumor cell growth at 10^-5 M; outline: as §1
MDA-MB-468 = test: Growth inhibition of human MDA-MB-468 cells assessed tumor cell growth at 10^-5 M; outline: as §1
LOX IMVI = test: Growth inhibition of human LOXIMVI cells assessed tumor cell growth at 10^-5 M; outline: as §1
BT-549 = test: Growth inhibition of human BT549 cells assessed tumor cell growth at 10^-5 M; outline: as §1
NCI-H226 = test: Growth inhibition of human NCI-H226 cells assessed tumor cell growth at 10^-5 M; outline: as §1
SF-268 = test: Growth inhibition of human SF268 cells assessed tumor cell growth at 10^-5 M; outline: as §1
786-0 = test: Growth inhibition of human 786-0 cells assessed tumor cell growth at 10^-5 M; outline: as §1
CAKI-1 = test: Growth inhibition of human Caki1 cells assessed tumor cell growth at 10^-5 M; outline: as §1
SK-MEL-2 = test: Growth inhibition of human SK-MEL-2 cells assessed tumor cell growth at 10^-5 M; outline: as §1
SK-OV-3 = test: Growth inhibition of human SKOV3 cells assessed tumor cell growth at 10^-5 M; outline: as §1
Malme-3M = test: Growth inhibition of human MALME-3M cells assessed tumor cell growth at 10^-5 M; outline: as §1
OVCAR-5 = test: Growth inhibition of human OVCAR5 cells assessed tumor cell growth at 10^-5 M; outline: as §1
MDA-MB-435 = test: Growth inhibition of human MDA-MB-435 cells assessed tumor cell growth at 10^-5 M; outline: as §1
UO-31 = test: Growth inhibition of human UO31 cells assessed tumor cell growth at 10^-5 M; outline: as §2
SK-MEL-5 = test: Growth inhibition of human SK-MEL-5 cells assessed tumor cell growth at 10^-5 M; outline: as §1
SNB-75 = test: Growth inhibition of human SNB75 cells assessed tumor cell growth at 10^-5 M; outline: as §2
SF-295 = test: Growth inhibition of human SF295 cells assessed tumor cell growth at 10^-5 M; outline: as §1
SNB-19 = test: Growth inhibition of human SNB19 cells assessed tumor cell growth at 10^-5 M; outline: as §2
ACHN = test: Growth inhibition of human ACHN cells assessed tumor cell growth at 10^-5 M; outline: as §1
NCI-H322M = test: Growth inhibition of human NCI-H322M cells assessed tumor cell growth at 10^-5 M; outline: as §1
DU-145 = test: Growth inhibition of human DU145 cells assessed tumor cell growth at 10^-5 M; outline: as §1
U-251 = test: Growth inhibition of human U251 cells assessed tumor cell growth at 10^-5 M; outline: as §2
K562 = test: Growth inhibition of human K562 cells assessed tumor cell growth at 10^-5 M; outline: as §1
NCI/ADR-RES = test: Growth inhibition of human NCI/ADR-RES cells assessed tumor cell growth at 10^-5 M; outline: as §1
[1] = Growth inhibition of human Hs 578T cells assessed tumor cell growth at 10^-5 M; outline: as §1
RXF 393 = test: Growth inhibition of human RXF393 cells assessed tumor cell growth at 10^-5 M; outline: as §1
SW-620 = test: Growth inhibition of human SW620 cells assessed tumor cell growth at 10^-5 M; outline: as §2
HCT-15 = test: Growth inhibition of human HCT15 cells assessed tumor cell growth at 10^-5 M; outline: as §1
HT-29 = test: Growth inhibition of human HT-29 cells assessed tumor cell growth at 10^-5 M; outline: as §1
NCI-H522 = test: Growth inhibition of human NCI-H522 cells assessed tumor cell growth at 10^-5 M; outline: as §1
NCI-H460 = test: Growth inhibition of human NCI-H460 cells assessed tumor cell growth at 10^-5 M; outline: as §1
HOP-92 = test: Growth inhibition of human HOP92 cells assessed tumor cell growth at 10^-5 M; outline: as §1
SF-539 = test: Growth inhibition of human SF539 cells assessed tumor cell growth at 10^-5 M; outline: as §1
KM12 = test: Growth inhibition of human KM12 cells assessed tumor cell growth at 10^-5 M; outline: as §1
[2] = Growth inhibition of human […] cells assessed tumor cell growth at 10^-5 M; outline: as §1
UACC-257 = test: Growth inhibition of human UACC257 cells assessed tumor cell growth at 10^-5 M; outline: as §2
OVCAR-8 = test: Growth inhibition of human OVCAR8 cells assessed tumor cell growth at 10^-5 M; outline: as §1
COLO 205 = test: Growth inhibition of human COLO205 cells assessed tumor cell growth at 10^-5 M; outline: as §1
OVCAR-3 = test: Growth inhibition of human OVCAR3 cells assessed tumor cell growth at 10^-5 M; outline: as §1
HL-60(TB) = test: Growth inhibition of human HL-60(TB) cells assessed tumor cell growth at 10^-5 M
Outline: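 HL-60(TB), part of the 60-line panel, tested at a single concentration of 10^-5 M. The read-out is percent tumor cell growth relative to untreated growth.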

HCT-116 = test: Growth inhibition of human HCT116 cells assessed tumor cell growth at 10^-5 M; outline: as §1
T47D = test: Growth inhibition of human T47D cells assessed tumor cell growth at 10^-5 M; outline: as §2
HCC 2998 = test: Growth inhibition of human HCC2998 cells assessed tumor cell growth at 10^-5 M; outline: as §1

Compound `O=C1Nc2ccccc2/C1=C/c1cn(C(=O)c2ccc(Cl)cc2)c2ccccc12` has an Activity (PC-3) of 95.6%, an Activity (EKVX) of 58.9% and an Activity (SK-MEL-28) of 92.9%. The Activity (IGROV-1) was 72.6%, the Activity (CCRF-CEM) was 104.1% and the Activity (MCF7) was 59%. The Activity (MOLT-4) was 109.3%, the Activity (HOP-62) was 110.7% and the Activity (TK-10) was 130%. It also gave an Activity (MDA-MB-231) of 77.7%, an Activity (A498) of 116.3% and an Activity (A549) of 101.2%. It also gave an Activity (SN12C) of 95.4%, an Activity (M14) of 102.4% and an Activity (UACC-62) of 89.3%. The Activity (OVCAR-4) was 78.2%, the Activity (NCI-H23) was 90.8% and the Activity (MDA-MB-468) was 97.6%. For the same compound, the Activity (LOX IMVI) was 100%, the Activity (BT-549) was 96.4% and the Activity (NCI-H226) was 92.3%. The Activity (SF-268) was 99.8%, the Activity (786-0) was 111.4% and the Activity (CAKI-1) was 59%. For the same compound, the Activity (SK-MEL-2) was 119.8%, the Activity (SK-OV-3) was 103.8% and the Activity (Malme-3M) was 117.8%. It also gave an Activity (OVCAR-5) of 110.2%, an Activity (MDA-MB-435) of 109.9% and an Activity (UO-31) of 74.6%. It also gave an Activity (SK-MEL-5) of 97.6%, an Activity (SNB-75) of 87.7% and an Activity (SF-295) of 114.3%. The Activity (SNB-19) was 99%, the Activity (ACHN) was 102.9% and the Activity (NCI-H322M) was 126.5%. For the same compound, the Activity (DU-145) was 118.1%, the Activity (U-251) was 99.4% and the Activity (K562) was 85.6%. For the same compound, the Activity (NCI/ADR-RES) was 104.2%, the Activity [1] was 106% and the Activity (RXF 393) was 129.9%. The Activity (SW-620) was 102.4%, the Activity (HCT-15) was 92% and the Activity (HT-29) was 110%. The Activity (NCI-H522) was 85.5%, the Activity (NCI-H460) was 107.2% and the Activity (HOP-92) was 99.3%. For the same compound, the Activity (SF-539) was 99.3%, the Activity (KM12) was 40.8% and the Activity [2] was 74.5%. The Activity (UACC-257) was 99.6%, the Activity (OVCAR-8) was 95% and the Activity (COLO 205) was 58.2%. It also gave an Activity (OVCAR-3) of 98.7%, an Activity (HL-60(TB)) of 150.1% and an Activity (HCT-116) of 91.5%.
For `C=CCn1cc(/C=C2\C(=O)N(c3c(Cl)cccc3Cl)c3ccccc32)c2ccccc21`, the Activity (PC-3) was 58.2%, the Activity (EKVX) was 80.5% and the Activity (SK-MEL-28) was 109.8%. It also gave an Activity (IGROV-1) of 66.4%, an Activity (MCF7) of 89.3% and an Activity (MOLT-4) of 71.8%. It also gave an Activity (HOP-62) of 78.4%, an Activity (TK-10) of 100.4% and an Activity (MDA-MB-231) of 83.4%. It also gave an Activity (A498) of 107.5%, an Activity (A549) of 95.2% and an Activity (SN12C) of 94.9%. For the same compound, the Activity (M14) was 84.7%, the Activity (UACC-62) was 68.7% and the Activity (OVCAR-4) was 79.1%. It also gave an Activity (NCI-H23) of 83.7%, an Activity (MDA-MB-468) of 93.3% and an Activity (LOX IMVI) of 69.8%. It also gave an Activity (BT-549) of 127.4%, an Activity (NCI-H226) of 87% and an Activity (SF-268) of 77.4%. The Activity (786-0) was 86.2%, the Activity (CAKI-1) was 60.9% and the Activity (SK-MEL-2) was 102.6%. The Activity (T47D) was 63.9%, the Activity (SK-OV-3) was 98.2% and the Activity (Malme-3M) was 96.3%. The Activity (OVCAR-5) was 98.9%, the Activity (MDA-MB-435) was 100.8% and the Activity (UO-31) was 56.7%. For the same compound, the Activity (SK-MEL-5) was 72.6%, the Activity (SNB-75) was 71.5% and the Activity (SF-295) was 95.1%. For the same compound, the Activity (SNB-19) was 97.4%, the Activity (ACHN) was 80.5% and the Activity (NCI-H322M) was 96.2%. For the same compound, the Activity (DU-145) was 101.7%, the Activity (U-251) was 63.1% and the Activity (K562) was 53.6%. It also gave an Activity (NCI/ADR-RES) of 84.6%, an Activity [1] of 86.4% and an Activity (RXF 393) of 93.3%. For the same compound, the Activity (SW-620) was 86.9%, the Activity (HCT-15) was 48.8% and the Activity (HT-29) was 85.4%. The Activity (NCI-H522) was 88.3%, the Activity (NCI-H460) was 64.8% and the Activity (HOP-92) was 72.1%. It also gave an Activity (SF-539) of 92.2%, an Activity (KM12) of 83.7% and an Activity [2] of 86.7%. It also gave an Activity (UACC-257) of 116%, an Activity (OVCAR-8) of 90.7% and an Activity (COLO 205) of 111.6%. It also gave an Activity (OVCAR-3) of 88.2%, an Activity (HL-60(TB)) of 93.4% and an Activity (HCC 2998) of 92.3%. For the same compound, the Activity (HCT-116) was 44.8%.
